From PubChem BioAssay
TRPC6 inhibitor = mouse TRPC6 channel inhibition | HEK293-TRPC6, membrane potential dye, ACh-evoked depolarization; stronger effect = lower value | B-score at 10 µM | 310,000 tested, 1.1% active;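 active means B-score under library mean minus 3 SD, initial fluorescence not abnormally high, positive integrated signal ratio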;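 further: B-score derived from integrated fluorescence ratio over the kinetic read; more negative B-score means stronger inhibition of depolarization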
TRPC6 act = activates the mouse TRPC6 cation channel. Q61143. B-score at 10 µM. HEK293-TRPC6 membrane potential dye fluorescence; stronger effect = higher value. 310,000 tested, 0.13% active;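 active means B-score of the integrated fluorescence ratio above library mean plus 3 SD, and starting fluorescence ratio within library mean plus 5 SD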;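 further: higher score means more depolarization so channel activation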
TRPC4 act = TRPC4 (mouse) channel activation | Q9QUQ5 | B-score at 10 µM | AID 2237 | 310,000 tested, 0.49% active | HEK293 TRPC4beta/mu-opioid, Fluo4 calcium fluorescence; stronger effect = higher value;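 active means B-score above 5 SD of library B-scores, and initial fluorescence ratio not above library mean plus 5 SD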;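 further: positive B-score marks a calcium rise read as TRPC4 activation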
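Material: HEK293 stable line with TRPC4beta plus mu-opioid receptor; technique: Fluo4 calcium-sensitive dye fluorescence, kinetic, 1 Hz baseline; timing: Fluo4 dye loading 45 min at room temperature, 110 s recording; controls: assay buffer as low control, maximal DAMGO as high control; read-out: integrated baseline-normalised fluorescence ratio, converted to per-well B score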
TRPC4 PAM = allosteric potentiators of mouse TRPC4 channel; AID 2227; B-score at 10 µM; 310,000 tested, 0.42% active; Q9QUQ5; HEK293 TRPC4beta/mu-opioid, DAMGO EC20, Fluo-4 Ca2+ flux; stronger effect = higher value;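 active means B-score of calcium response area above 5 SD of library B-scores, with initial fluorescence ratio within 5 SD of library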
TRPC4 block = TRPC4 (mouse) channel inhibition; HEK293 TRPC4beta/mu-opioid, DAMGO-evoked Fluo4 calcium flux; stronger effect = lower value; 300,000 tested, 0.39% active; AID 2247; B-score at 10 µM;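 active means B-score over 3 SD under the library average, no early fluorescence shift, positive overall ratio signal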
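Assay system: Stable TRPC4beta/mu-opioid receptor HEK293 cells | Reagent: DAMGO in two steps, submaximal then maximal | Compound dosing: Single concentration per test compound | Signal: Fluo4 Ca2+ flux fluorescence | Evaluation: Per-well B score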
CR mimetic SO = caloric restriction mimetics inhibiting age-related superoxide in yeast; S. cerevisiae aged cells, superoxide DHE fluorescence; stronger effect = lower value; superoxide response (% of plate mean), % at 10 µM; 330,000 tested, 0.18% active;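 active means superoxide response under a set limit, about three screen SD below normal, cut at about 65% in these data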;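 further: yeast aged for seven days with compound at 30 °C before DHE staining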
Large screens that a line does not name were inactive. This is a sample that favours compounds with a hit; in the whole collection about 2.3% have one here.

COc1ccc(S(=O)(=O)C(C#N)c2nc3ccccc3nc2N2CCC(C)CC2)cc1 (centres undefined)	none
CC(CCc1ccccc1)NC(=O)COC(=O)c1cccs1 (centres undefined)	none
CCCn1c(=O)c(C(=O)NCC2CCCO2)c(O)c2ccccc21 (centres undefined)	TRPC4 PAM 16
Cc1c(CCOC(=O)CC23CC4CC(CC(C4)C2)C3)sc[n+]1CC(=O)c1ccccc1	TRPC4 block -5
Cc1c(-c2ccccc2)nc2ccccc2c1C(=O)O	none
C#CCOCCOCCOCCNc1nc(N2CCN(C(=O)CCCCCCCCCCNC(=O)[C@H](CO)n3cc(CCCSC)nn3)CC2)nc(N2CCN(C(=O)CCCCCCCCCCNC(=O)[C@H](CO)n3cc(CCCSC)nn3)CC2)n1	none (no result: TRPC6 inhibitor, TRPC6 act, TRPC4 act, TRPC4 PAM, TRPC4 block)
COc1ccc(Cc2noc(CN3CCN(c4ccc(Cl)cn4)CC3)n2)cc1OC	none
c1ccc(CCNc2nc(-c3ccccn3)nc3ccccc23)cc1	TRPC4 block -6
CC1CCCN(CC(O)COCc2ccc3c(c2)OCO3)C1 (centres undefined)	none
COC(=O)C(Cc1ccccc1)NC(=O)c1ccc(C)cc1 (centres undefined)	none
CCN(CC)CCN(C(=O)c1ccccc1OC)c1nc2ccc(F)cc2s1	TRPC4 block -6
CCOCCCn1cnc2c(c1=O)c1nc3ccccc3nc1n2-c1ccccc1	none
COC(=O)[C@@]12CCCCN1[C@H](c1ccc(-c3ccc(C(C)=O)cc3)cc1)[C@@H]1C(=O)N(C)C(=O)[C@@H]12	TRPC4 PAM 43
Clc1ccc(-c2n[nH]c3c2CCC3)cc1Cl	none
Cc1ccc2nc(N(CCCN(C)C)C(=O)c3sc4ccccc4c3Cl)sc2c1	TRPC4 PAM 10
CN(C)C(CNC(=O)c1cc(Br)ccc1Cl)c1ccco1 (centres undefined)	none
O=c1c2ccccc2ncn1Cc1ccc2c(c1)OCO2	none
CCC1CCc2sc(C(=O)NCC(c3ccc(OC)cc3)N3CCCC3)cc2C1 (centres undefined)	TRPC4 act 55
CCOc1ccccc1NC(=O)C1CCCN(S(C)(=O)=O)C1 (centres undefined)	none
O=C(Oc1cccnc1)c1cccc(Cl)c1	none
Cc1nc(-c2ccc(S(=O)(=O)Nc3cc(F)ccc3F)cc2)co1	none
Cc1cc2[nH]c3ccccc3c2c(C)n1	TRPC4 block -7
Cn1c(SCC(=O)N2CCN(c3cccc(Cl)c3)CC2)nnc1-c1ccncc1	none
N#Cc1c(N)sc2c1CCCCCC2	TRPC4 block -7
COc1cc(C(=S)N(C)C)ccc1O	none
Cc1ccc(-c2nc(NCc3cccnc3)c3ccccc3n2)cc1	none
C=CCc1ccccc1OCC(O)CN1CCN(c2ccccc2OC)CC1 (centres undefined)	TRPC4 block -6
CCOC(=O)C(C)Sc1nc2c(c(=O)[nH]c(=O)n2C)n1Cc1ccc(Cl)cc1 (centres undefined)	TRPC4 block -6
O=C(C1CC1)N1CCc2cc(S(=O)(=O)NCCCN3CCCCC3)ccc21	none
CCOC(=O)c1cc2c(=O)n3ccccc3nc2n(C(C)C)c1=NC(=O)c1c(-c2ccccc2Cl)noc1C	TRPC4 block -8
CCCN1CCN(C(=S)NCc2ccc(Cl)cc2)CC1	TRPC4 PAM 22
O=C1S/C(=C\c2ccc(O)c([N+](=O)[O-])c2)C(=O)N1c1ccccc1Cl	TRPC4 block -10
CCN1CCN(c2c(Cl)cccc2NC(=O)c2ccc3c(c2)OCCO3)CC1	none
Cc1ccc(-n2c(SCC(N)=O)nnc2-c2cccnc2)c(C)c1	none
CCOC(=O)CN1C(=O)C(=O)N(Cc2cccc(C)c2)C1=O	none
NCCNc1ccc([N+](=O)[O-])c(NC2CC2)c1	TRPC4 PAM 16
CCC(=O)N1CCc2cc(Br)cc(S(=O)(=O)NCCCN(CC)Cc3ccccc3)c21	TRPC4 act 148
O=C1C(Cl)=C(Nc2ccccc2)C(=O)c2ccccc21	none
CCOC(=O)c1cc2c(=O)n3ccccc3nc2n(Cc2ccco2)c1=NC(=O)c1cccnc1	TRPC4 PAM 11
CCSc1nc2c(c(=O)n1Cc1ccccc1)SC(C)C2 (centres undefined)	TRPC4 block -6
C=CCSc1nnc2n(-c3ccccc3OC)c(=O)c3c4c(sc3n12)CCC4	TRPC4 block -6
CC1CC(C)CN(S(=O)(=O)c2ccc(C(=O)N(c3ccccn3)C3CCCCC3)cc2)C1 (centres undefined)	TRPC4 block -6
CC(C)c1ccc(NC(=O)N(CCc2nc3ccccc3[nH]2)C2CCCC2)cc1	TRPC4 act 75, TRPC4 block -7
Cc1cc(C(=O)NCC(c2ccco2)N(C)C)ccc1[N+](=O)[O-] (centres undefined)	TRPC4 act 71
O=C(C1CCN(S(=O)(=O)c2cnc[nH]2)CC1)N(CCc1ccccc1)Cc1ccccc1	none
Cc1ccccc1OCCCC(=O)Nc1ccc(S(=O)(=O)Nc2onc(C)c2C)cc1	none
CCN1CCN(c2ccc(S(=O)(=O)N3CCCCC3)cc2NC(=O)/C=C/c2ccc(F)cc2)CC1	none
CCN(CC1COc2ccccc2O1)C(=S)NCCCN(C)C (centres undefined)	TRPC4 PAM 12
N=c1n(CCO)c2ccccc2n1Cc1ccc(Cl)cc1	TRPC4 block -6
Oc1ccccc1CNc1cccc2cccnc12	none
Nc1nc2ccccc2n1CCOc1ccc(Cl)cc1	TRPC4 block -7
CCN(CC(=O)Nc1ccccc1C(F)(F)F)C(=O)CCS(=O)(=O)c1ccc(C)cc1	none
O=C(NCc1ccccc1Cl)c1cnc2ccccc2n1	TRPC4 PAM 56
CCOC(=O)c1cc2c(=O)n3ccccc3nc2n(CCOC)c1=NC(=O)C(C)(C)C	TRPC4 act 152
O=C(COC(=O)c1cccc(S(=O)(=O)N2CCOCC2)c1)c1ccccc1	none
COc1ccc(/C=C2\Sc3ccc(C(=O)N4CCCC4)cc3N(C)C2=O)cc1OC	none
O=C(NCC1CCCO1)c1c(O)c2ccccc2[nH]c1=O (centres undefined)	none
COc1ccc(C(CNC(=O)C2CC(=O)N(Cc3ccc(C)cc3)C2)N(C)C)cc1 (centres undefined)	TRPC4 act 66
CC(=O)Nc1ccc(/C=N\NC(=O)CNS(=O)(=O)c2ccc([N+](=O)[O-])cc2)cc1	none
CN(C)CCCN(C(=O)c1ccc(S(=O)(=O)N(C)C)cc1)c1nc2ccc(F)cc2s1	TRPC4 act 49, TRPC4 block -5
Cc1nc(S(=O)(=O)N2CCN(C3c4ccccc4-c4ccccc43)CC2)cn1C	none
COc1cccc(NS(=O)(=O)c2ccc3c(c2)n(C)c(=O)c(=O)n3C)c1	none
CC(OCC(O)CN(C)CCOc1ccccc1)c1ccc(Cl)cc1 (centres undefined)	TRPC4 block -6
CCN1CCN(c2ccc(S(=O)(=O)N3CCCCC3)cc2NC(=O)c2cccc(OC(F)F)c2)CC1	TRPC4 PAM 19
O=C(NCCCN1CCOCC1)C(=O)NCC1OCCN1S(=O)(=O)c1ccc(Br)cc1 (centres undefined)	none
